Laboratory results as given in ChEMBL document CHEMBL1129494, “Structure-based design of lipophilic quinazoline inhibitors of thymidylate synthase” (J Med Chem, 1996).

Columns and labels:
CCRF-CEM [1] = assay: (§1) Inhibition of CCRF-CEM (human leukemia) cell growth in vitro.; type: functional, cell-based
Method in brief: (§2)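 MTT colorimetric growth assay (modified Mosmann) in CCRF-CEM human leukemia cells seeded at 10 000 cells/well in RPMI-1640 with 5% fetal calf serum and 0.5% DMSO. Nine 2-fold serial dilutions of compound, 5 day incubation, then 4 h MTT and formazan dissolved in DMSO for spectrophotometric reading. IC50 taken from semilog plots of the mean of four growth assessments per dilution relative to control cultures.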

[2] = biological target: Thymidylate synthase (Homo sapiens) (UniProt P04818)
Sequence of Thymidylate synthase (Homo sapiens) (P04818 2-313 limits assumed): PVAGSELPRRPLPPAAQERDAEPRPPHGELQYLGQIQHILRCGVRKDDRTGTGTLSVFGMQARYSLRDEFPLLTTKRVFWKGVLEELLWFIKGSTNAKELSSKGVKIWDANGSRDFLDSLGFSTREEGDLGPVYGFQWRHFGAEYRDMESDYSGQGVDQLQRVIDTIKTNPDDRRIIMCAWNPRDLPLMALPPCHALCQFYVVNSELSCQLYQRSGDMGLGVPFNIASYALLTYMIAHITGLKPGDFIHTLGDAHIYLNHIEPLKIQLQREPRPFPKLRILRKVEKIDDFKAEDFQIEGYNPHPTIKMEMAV

GC3/MTK- [3] = assay: Inhibition of GC3/M TK- (human adenocarcinoma) cell growth in vitro.; type: functional, cell-based
Method in brief: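 Thymidine kinase-deficient human adenocarcinoma GC3/M TK- cells seeded at 10 000 cells/well in RPMI-1640 with 10% fetal calf serum and 0.5% DMSO. Compound given as nine 2-fold serial dilutions over a 5 day incubation, then 4 h MTT and spectrophotometric formazan read after DMSO dissolution. IC50 from semilog plots of the mean of four growth assessments relative to control cultures.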

[4] = biological target: Thymidylate synthase (Escherichia coli) (UniProt C3SWJ7)
Sequence of Thymidylate synthase (Escherichia coli) (C3SWJ7 1-264): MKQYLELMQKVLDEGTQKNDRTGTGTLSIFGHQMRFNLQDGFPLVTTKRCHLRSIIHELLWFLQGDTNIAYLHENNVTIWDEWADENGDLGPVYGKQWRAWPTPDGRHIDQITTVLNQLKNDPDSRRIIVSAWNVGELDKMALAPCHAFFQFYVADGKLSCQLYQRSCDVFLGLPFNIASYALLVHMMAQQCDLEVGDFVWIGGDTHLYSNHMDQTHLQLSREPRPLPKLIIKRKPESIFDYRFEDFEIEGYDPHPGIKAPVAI

[5] = biological target: Thymidylate synthase (Homo sapiens) (UniProt P04818); remark: listed apart in the source
L1210 [6] = assay: Inhibition of murine L1210 cell line tissue culture growth; type: functional, cell-based; conditions: Mus musculus
Method in brief: (§3)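 Murine L1210 leukemia cells seeded at 1000 cells/well in RPMI-1640 containing 5% fetal calf serum and 0.5% DMSO, exposed to nine 2-fold serial dilutions for 3 days. Growth was read by MTT (4 h), with formazan dissolved in DMSO and measured spectrophotometrically. IC50 comes from semilog concentration plots of the mean of four assessments per dilution versus control growth.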

[7] = biological target: Thymidylate synthase (Escherichia coli) (UniProt C3SWJ7); remark: listed apart in the source
GC3/MTK- [8] = assay: (§4) Inhibitory activity of compound against growth of thymidine kinase-deficient human adenocarcinoma cell line (GC3/M TK-) in tissue culture; type: functional; parameters: concentration or dose not given beside the values
Method in brief: (§5)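 MTT colorimetric growth assay in the thymidine kinase-deficient human adenocarcinoma line. Seeded at 10 000 cells/well in RPMI-1640 with 10% fetal calf serum and 0.5% DMSO. Nine 2-fold serial dilutions of compound, 5 day incubation, then 4 h MTT. Formazan dissolved in DMSO and read spectrophotometrically. IC50 taken from semilog plots of the mean of four growth assessments per dilution, relative to control cultures.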

CCRF-CEM [9] = assay: Activity for growth inhibition in tissue culture of human leukemias (CCRF-CEM). value in parenthesis indicates % inhibition; type: functional, cell-based
CCRF-CEM [10] = assay: as §1; type: functional; parameters: concentration or dose not given beside the values; method in brief: as §2
GC3/MTK- [11] = assay: Activity for growth inhibition in tissue culture of thymidine kinase-deficient human adenocarcinoma cell line (GC3/M TK-)value in parenthesis indicates % inhibition; type: functional, cell-based
L1210 [12] = assay: Inhibition of L1210 (murine leukemia) cell growth in vitro.; type: functional, Mus musculus; parameters: concentration or dose not given beside the values; method in brief: as §3
GC3/MTK- [13] = assay: as §4; type: functional; method in brief: as §5
CCRF-CEM [14] = assay: Inhibitory activity of compound against growth of human leukemias (CCRF-CEM) cell lne in tissue culture; type: functional; method in brief: as §2

SMILES: CCN(Cc1ccc2nc(C)nc(O)c2c1)c1ccc(S(=O)(=O)c2ccccc2)cc1
- IC50 (CCRF-CEM [1]): 2.7 µM
- Kis [2]: 0.034 µM
- IC50 (GC3/MTK- [3]): 2.6 µM
- Kis [4]: 0.077 µM
- Kii [5]: 0.13 µM
- IC50 (L1210 [6]): 0.66 µM
- Kii [7]: 0.24 µM

SMILES: C#CCN(Cc1ccc2nc(C)nc(O)c2c1)c1ccc([S+]([O-])c2ccccc2)cc1 (stereo not given)
- IC50 (CCRF-CEM [1]): 4.5 µM
- Kis [2]: 0.061 µM
- IC50 (GC3/MTK- [3]): 3.9 µM
- Kis [4]: 0.16 µM
- Kii [5]: 0.11 µM
- IC50 (L1210 [6]): 1.7 µM
- Kii [7]: 0.55 µM

SMILES: C#CCN(Cc1ccc2nc(C)nc(O)c2c1)c1ccc(S(=O)(=O)NCC(=O)O)c(C(F)(F)F)c1
- Kis [2]: 0.0096 µM
- IC50 (GC3/MTK- [3]): > 77 µM
- Kis [4]: 0.0059 µM
- Kii [5]: 0.019 µM
- IC50 (L1210 [6]): > 75 µM
- Kii [7]: 0.015 µM
- Inhibition (GC3/MTK- [8]): 28%
- IC50 (CCRF-CEM [9]): > 77 µM

SMILES: C#CCN(Cc1ccc2[nH]c(N)nc(=O)c2c1)c1ccc(C(=O)NC(CCC(=O)O)C(=O)O)cc1 (stereo not given)
- IC50 (GC3/MTK- [3]): 2.13 µM
- IC50 (L1210 [6]): 1.57 µM

SMILES: C#CCN(Cc1ccc2nc(C)nc(S)c2c1)c1cccc(C(F)(F)F)c1
- IC50 (CCRF-CEM [1]): > 5.6 µM
- Kis [2]: 1.3 µM
- Inhibition (CCRF-CEM [10]): 30%
- Kis [4]: 0.18 µM
- Kii [5]: 2.3 µM
- IC50 (L1210 [6]): > 5.6 µM
- Kii [7]: 0.36 µM
- IC50 (GC3/MTK- [11]): > 5.6 µM

SMILES: C#CCN(Cc1ccc2nc(C)nc(O)c2c1)c1cccc(C(C)O)c1 (stereo not given)
- Kis [2]: 1.7 µM
- Inhibition (CCRF-CEM [10]): 33%
- IC50 (GC3/MTK- [3]): 49 µM
- Kis [4]: 2.4 µM
- Kii [5]: 3.6 µM
- IC50 (L1210 [6]): > 49 µM
- Kii [7]: 8.3 µM
- Inhibition (L1210 [12]): 35%
- IC50 (CCRF-CEM [9]): > 49 µM

SMILES: C#CCN(Cc1ccc2nc(C)nc(O)c2c1)c1ccc(S(=O)(=O)C(F)(F)F)cc1
- Kis [2]: 0.021 µM
- Kis [4]: 0.042 µM
- Kii [5]: 0.028 µM
- IC50 (L1210 [6]): > 2.75 µM
- Kii [7]: 0.064 µM
- Inhibition (L1210 [12]): 45%
- IC50 (GC3/MTK- [11]): > 2.75 µM
- IC50 (CCRF-CEM [9]): > 2.75 µM

SMILES: C#CCN(Cc1ccc2nc(C)nc(O)c2c1)c1cccc(C#C)c1
- Kis [2]: 0.41 µM
- Inhibition (CCRF-CEM [10]): 15%
- Kis [4]: 0.86 µM
- Kii [5]: 0.68 µM
- IC50 (L1210 [6]): > 2.4 µM
- Kii [7]: 2.7 µM
- Inhibition (L1210 [12]): 5%
- IC50 (CCRF-CEM [9]): > 2.4 µM

SMILES: C#CCN(Cc1ccc2nc(C)nc(O)c2c1)c1ccc(C(=O)c2ccccc2)cc1
- IC50 (CCRF-CEM [1]): > 7.7 µM
- Kis [2]: 0.11 µM
- Inhibition (CCRF-CEM [10]): 40%
- IC50 (GC3/MTK- [3]): 6.2 µM
- Kis [4]: 0.094 µM
- Kii [5]: 0.16 µM
- IC50 (L1210 [6]): 7.7 µM
- Kii [7]: 0.47 µM

SMILES: CCN(Cc1ccc2nc(C)nc(O)c2c1)c1ccc(C(=O)C(F)(F)F)cc1
- IC50 (CCRF-CEM [1]): > 4 µM
- Kis [2]: 0.13 µM
- Inhibition (CCRF-CEM [10]): 10%
- IC50 (GC3/MTK- [3]): > 4 µM
- Kis [4]: 0.18 µM
- Kii [5]: 0.49 µM
- IC50 (L1210 [6]): 3.4 µM
- Kii [7]: 1 µM
- Inhibition (GC3/MTK- [8]): 10%

SMILES: Cc1nc(O)c2cc(CNc3ccc(S(=O)(=O)c4ccccc4)cc3)ccc2n1
- IC50 (CCRF-CEM [1]): > 14.7 µM
- Kis [2]: 1 µM
- Inhibition (CCRF-CEM [10]): 33%
- IC50 (GC3/MTK- [3]): > 14.7 µM
- Kis [4]: 2 µM
- Kii [5]: 2.2 µM
- IC50 (L1210 [6]): > 14.7 µM
- Kii [7]: 17 µM
- Inhibition (L1210 [12]): 40%
- Inhibition (GC3/MTK- [8]): 10%

SMILES: C#CCN(Cc1ccc2nc(C)nc(O)c2c1)c1ccc([N+](=O)[O-])c(C(F)(F)F)c1
- IC50 (CCRF-CEM [1]): 10.5 µM
- Kis [2]: 0.074 µM
- Kis [4]: 0.038 µM
- Kii [5]: 0.15 µM
- IC50 (L1210 [6]): 5 µM
- Kii [7]: 0.073 µM

SMILES: C#CCN(Cc1ccc2nc(C)nc(O)c2c1)c1ccc(S(=O)(=O)N2CCOCC2)cc1
- IC50 (CCRF-CEM [1]): 4.5 µM
- Kis [2]: 0.045 µM
- IC50 (GC3/MTK- [3]): 5.2 µM
- Kis [4]: 0.039 µM
- Kii [5]: 0.091 µM
- IC50 (L1210 [6]): 3.1 µM
- Kii [7]: 0.15 µM

SMILES: C#CCN(Cc1ccc2nc(C)nc(O)c2c1)c1ccc(S(=O)(=O)c2ccccc2)cc1
- IC50 (CCRF-CEM [1]): 1.44 µM
- IC50 (GC3/MTK- [3]): 1.76 µM
- IC50 (L1210 [6]): 0.86 µM

SMILES: C#CCN(Cc1ccc2nc(C)nc(O)c2c1)c1cccc(CC)c1
- Kis [2]: 2.7 µM
- Inhibition (GC3/MTK- [13]): 20%
- Inhibition (CCRF-CEM [10]): 26%
- Kis [4]: 5 µM
- Kii [5]: 3.8 µM
- IC50 (L1210 [6]): > 5 µM
- Kii [7]: 24 µM
- Inhibition (L1210 [12]): 25%
- IC50 (GC3/MTK- [11]): > 5 µM
- IC50 (CCRF-CEM [9]): > 5 µM

SMILES: C#CCN(Cc1ccc2nc(C)nc(O)c2c1)c1ccccc1
- IC50 (CCRF-CEM [1]): > 10.7 µM
- Inhibition (GC3/MTK- [13]): 24%
- IC50 (GC3/MTK- [3]): > 10.7 µM
- IC50 (L1210 [6]): > 6.5 µM
- Inhibition (CCRF-CEM [14]): 29%
- Inhibition (L1210 [12]): 35%

SMILES: C#CCN(Cc1ccc2nc(C)nc(O)c2c1)c1ccc(C#N)c(C(F)(F)F)c1
- Kis [2]: 0.081 µM
- Kis [4]: 0.015 µM
- Kii [5]: 0.14 µM
- IC50 (L1210 [6]): > 2.8 µM
- Kii [7]: 0.047 µM
- Inhibition (L1210 [12]): >15%

SMILES: C#CCN(Cc1ccc2nc(C)nc(O)c2c1)c1cccc(I)c1
- Kis [2]: 0.16 µM
- Inhibition (CCRF-CEM [10]): 10%
- IC50 (GC3/MTK- [3]): > 5.3 µM
- Kis [4]: 0.33 µM
- Kii [5]: 0.44 µM
- IC50 (L1210 [6]): > 5.3 µM
- Kii [7]: 1.4 µM
- Inhibition (GC3/MTK- [8]): 35%
- IC50 (CCRF-CEM [9]): > 5.3 µM

SMILES: C#CCN(Cc1ccc2nc(C)nc(O)c2c1)c1ccc([N+](=O)[O-])cc1
- IC50 (CCRF-CEM [1]): > 4.8 µM
- Kis [2]: 0.056 µM
- Inhibition (CCRF-CEM [10]): 8%
- IC50 (GC3/MTK- [3]): > 4.8 µM
- Kis [4]: 0.068 µM
- Kii [5]: 0.098 µM
- IC50 (L1210 [6]): 4.7 µM
- Kii [7]: 0.17 µM

SMILES: C#CCN(Cc1ccc2nc(C)nc(O)c2c1)c1ccc(S(N)(=O)=O)cc1
- IC50 (CCRF-CEM [1]): > 26 µM
- Kis [2]: 0.064 µM
- IC50 (GC3/MTK- [3]): > 26 µM
- Kis [4]: 0.1 µM
- Kii [5]: 0.084 µM
- IC50 (L1210 [6]): 20 µM
- Kii [7]: 0.41 µM

SMILES: C#CCN(Cc1ccc2nc(C)nc(O)c2c1)c1cccc(Br)c1
- IC50 (CCRF-CEM [1]): > 5.7 µM
- Kis [2]: 0.65 µM
- Inhibition (CCRF-CEM [10]): 20%
- IC50 (GC3/MTK- [3]): 5.3 µM
- Kis [4]: 0.92 µM
- Kii [5]: 0.84 µM
- IC50 (L1210 [6]): 1.8 µM
- Kii [7]: 3.3 µM

SMILES: Cc1nc(O)c2cc(CN(C)c3ccc(Cc4ccccc4)cc3)ccc2n1
- IC50 (CCRF-CEM [1]): 3.4 µM
- Kis [2]: > 1 µM
- Kis [4]: > 1 µM
- Kii [5]: > 1 µM
- IC50 (L1210 [6]): 2.8 µM
- Kii [7]: > 1 µM
- IC50 (GC3/MTK- [11]): > 5 µM

SMILES: C#CCN(Cc1ccc2nc(C)nc(O)c2c1)c1ccc(S(=O)(=O)N2CCNCC2)cc1
- IC50 (CCRF-CEM [1]): 48 µM
- Kis [2]: 0.063 µM
- Kis [4]: 0.1 µM
- Kii [5]: 0.071 µM
- IC50 (L1210 [6]): > 50 µM
- Kii [7]: 0.28 µM
- Inhibition (L1210 [12]): 47%
- IC50 (GC3/MTK- [11]): > 50 µM
- Inhibition (GC3/MTK- [8]): 47%
